ChEMBL document CHEMBL1133528, “Syntheses of 4'-C-ethynyl-beta-D-arabino- and 4'-C-ethynyl-2'-deoxy-beta-D-ribo-pentofuranosylpyrimidines and -purines and evaluation of their anti-HIV activity” (J Med Chem, 2000)

Experiments:
[1] = test system: MT4; assay: Tested in vitro against MT-4 cells using MTT assay; type: functional; conditions: Homo sapiens
How it was run: (§1)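 MT-4 cells (2 × 10⁴/mL) infected with 100 TCID₅₀ HIV-1_LAI, grown with drug dilution series 7 days at 37 °C. MTT added, 2 h at 37 °C, formazan dissolved in acidified 2-propanol with 4% Triton X-100, absorbance at 570 nm. Triplicates. EC₅₀ is concentration suppressing HIV-1 replication by 50%. SI calculated as CC₅₀/EC₅₀.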

[2] = test system: HeLa; assay: (§2) Tested in vitro against HIV-1 104pre from HeLa-CD4-[…]-beta gal-cells using MAGI assay; type: functional, cell-based; conditions: Homo sapiens
How it was run: (§3)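 HeLa-CD4-LTR-β-gal indicator cells seeded at 10⁴ cells/well, cultured 24 h, then exposed to HIV-1_104pre at 30 TCID₅₀ for 2 h at 37 °C. Drug series added 2 h before or 2 h after virus, kept present without washing. At 48 h cells fixed (1% formaldehyde, 0.2% glutaraldehyde in PBS), X-Gal stained, blue infected cells counted under microscope.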

[3] = target: Human immunodeficiency virus type 1 reverse transcriptase (Human immunodeficiency virus 1) (UniProt Q72547); assay: Selectivity index expressed as CC50/EC50; type: functional; how it was run: as §1
[4] = test system: HeLa; assay: as §2; type: functional, cell-based, human immunodefficiency virus type 1; conditions: Homo sapiens; how it was run: as §3

Row | Structure (SMILES) | CC50 [1] [µM] | EC50 [2] [µM] | SI [3] | EC50 [4] [µM]
1 | C#C[C@]1(CO)O[C@@H](n2cnc3cncnc32)C[C@@H]1O | > 380 | 132 | > 3.2 | –
2 | C#C[C@]1(CO)O[C@@H](n2cc(F)c(=O)[nH]c2=O)C[C@@H]1O | 3.4 | – | – | –
3 | C#C[C@]1(CO)O[C@@H](n2cc(I)c(N)nc2=O)C[C@@H]1O | > 100 | – | – | –
4 | C#C[C@]1(CO)O[C@@H](n2cc(Br)c(=O)[nH]c2=O)C[C@@H]1O | > 100 | – | > 44 | –
5 | C#C[C@]1(CO)O[C@@H](n2cc(I)c(=O)[nH]c2=O)C[C@@H]1O | > 260 | 0.36 | > 765 | –
6 | C#C[C@]1(CO)O[C@@H](n2cc(C)c(N)nc2=O)C[C@@H]1O | 0.7 | 0.0057 | 63 | –
7 | C#C[C@]1(CO)O[C@@H](n2cnc3c(O)ncnc32)C[C@@H]1O | 216 | 0.83 | 14.4 | –
8 | C#C[C@]1(CO)O[C@@H](n2cnc3c(N)nc(N)nc32)C[C@@H]1O | 0.82 | 0.0019 | 2730 | –
9 | C#C[C@]1(CO)O[C@@H](n2ccc(N)nc2=O)C[C@@H]1O | – | 0.00096 | 192 | –
10 | C#C[C@]1(CO)O[C@@H](n2cc(C)c(=O)[nH]c2=O)C[C@@H]1O | > 380 | 0.4 | > 623 | –
11 | C#C[C@]1(CO)O[C@@H](n2ccc(=O)[nH]c2=O)C[C@@H]1O | > 100 | – | – | –
12 | C#C[C@]1(CO)O[C@@H](n2cc(Br)c(N)nc2=O)C[C@@H]1O | > 100 | – | – | –
13 | C#C[C@]1(CO)O[C@@H](n2cc(Cl)c(=O)[nH]c2=O)C[C@@H]1O | 81.7 | – | 13.6 | –
14 | C#C[C@]1(CO)O[C@@H](n2cc(Cl)c(N)nc2=O)C[C@@H]1O | > 100 | – | – | –
15 | C#C[C@]1(CO)O[C@@H](n2cc(CC)c(=O)[nH]c2=O)C[C@@H]1O | > 360 | – | – | –
16 | C#C[C@]1(CO)O[C@@H](n2cnc3c(N)ncnc32)C[C@@H]1O | 11.7 | 0.0068 | 975 | –
17 | C#C[C@]1(CO)O[C@@H](n2cnc3c(=O)[nH]c(N)nc32)C[C@@H]1O | 1.5 | – | 1070 | 0.0071
18 | Cc1cn([C@H]2C[C@H](N=[N+]=[N-])[C@@H](CO)O2)c(=O)[nH]c1=O [ZIDOVUDINE] | > 100 | 0.002 | > 2630 | –
19 | C#C[C@]1(CO)O[C@@H](n2cc(F)c(N)nc2=O)C[C@@H]1O | > 100 | 0.002 | > 3330 | –
